In ChEMBL document CHEMBL1138053, “Design, synthesis, and structure-activity relationships of thieno[2,3-b]pyridin-4-one derivatives as a novel class of potent, orally active, non-peptide luteinizing hormone-releasing hormone receptor antagonists” (J Med Chem, 2006) one finds IC50, logD and inhibition data, which are given here for 40 molecules.

For data set [1], the target named is T1, Gonadotropin-releasing hormone receptor (Homo sapiens, UniProt P30968).
T1 sequence (P30968 whole entry): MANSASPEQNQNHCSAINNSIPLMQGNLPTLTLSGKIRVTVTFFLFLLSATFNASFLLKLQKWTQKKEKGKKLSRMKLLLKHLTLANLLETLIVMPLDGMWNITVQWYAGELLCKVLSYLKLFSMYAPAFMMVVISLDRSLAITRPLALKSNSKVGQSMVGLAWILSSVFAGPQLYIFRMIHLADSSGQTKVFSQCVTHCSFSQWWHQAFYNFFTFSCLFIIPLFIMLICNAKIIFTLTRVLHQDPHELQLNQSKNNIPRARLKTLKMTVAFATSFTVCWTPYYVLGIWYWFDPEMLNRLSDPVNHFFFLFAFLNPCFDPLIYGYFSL
The data set is described as follows: Inhibition of [125I]leuprorelin binding to human recombinant LHRH receptor expressed in CHO cells. The class given is cell-based.

The target of data set [2] is T2, Gonadotropin-releasing hormone receptor (Rattus norvegicus, UniProt P30969).
T2 sequence (P30969 whole entry): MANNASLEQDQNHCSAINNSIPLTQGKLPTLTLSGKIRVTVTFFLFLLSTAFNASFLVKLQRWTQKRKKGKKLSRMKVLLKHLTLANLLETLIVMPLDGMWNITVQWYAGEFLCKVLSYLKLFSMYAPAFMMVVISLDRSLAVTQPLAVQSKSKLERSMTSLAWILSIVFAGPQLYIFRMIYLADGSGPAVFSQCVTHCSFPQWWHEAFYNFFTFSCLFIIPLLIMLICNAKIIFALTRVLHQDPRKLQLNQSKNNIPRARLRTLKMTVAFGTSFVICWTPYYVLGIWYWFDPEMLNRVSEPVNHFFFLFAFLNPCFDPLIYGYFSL
The data set is described as follows: Inhibition of [125I]leuprorelin binding to rat anterior pituitary LHRH receptor.

Data set [3] has as its target T1, Gonadotropin-releasing hormone receptor. The data set is described as follows: Inhibition of LHRH-stimulated arachidonic acid release in CHO cells expressing human LHRH receptor. Type of data set: functional, cell-based. In a few lines:
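CHO cells stably expressing human or monkey LHRH receptor, seeded at 4 × 10⁴ cells/well and cultured 1 day, then labelled 1 day with [³H]arachidonic acid (11 kBq/well). Washed in DMEM with 20 mM HEPES and 0.2% BSA, preincubated with compound 60 min at 37 °C, then stimulated with LHRH (1 nM) for 40 min at 37 °C.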

A short description of data set [4]: Distribution coefficient, log D of the compound. The conditions noted are these: octanol/water.
In data set [5] the target is T3, Gonadotropin-releasing hormone receptor (Homo sapiens) (UniProt P30968).
T3 sequence (whole entry): T1 sequence (P30968 whole entry)
Nature of the data set: Inhibition of [125I]leuprorelin binding to human recombinant LHRH receptor at 20 uM. In a few lines:
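Membranes (0.2 mg/mL) from CHO cells stably expressing cloned human LHRH receptor, incubated 60 min at 25 °C with [125I]leuprorelin and test compound in Tris buffer pH 7.5 containing EDTA, BSA, NaN3 and protease inhibitors. Bound ligand separated by filtration on PEI-coated glass-fibre filters. Nonspecific binding taken with 1 µM unlabelled leuprorelin.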

Each structure is given as a SMILES string.

One may read the IC50 as the concentration at which inhibition is half-maximal. As for `CCOC(=O)c1cn(Cc2c(F)cccc2F)c2sc(-c3ccc(NC(=O)C(C)C)cc3)c(CN(C)Cc3ccccc3)c2c1=O`, in data set [1], the IC50 worked out at 0.2 nM.

Consider `CC(C)C(=O)c1cn(Cc2c(F)cccc2F)c2sc(-c3ccc(NC(=O)CN)cc3)c(CN(C)Cc3ccccc3)c2c1=O`, for which the concentration for half-maximal inhibition (IC50) in data set [1] stood at 9 nM.

With `CCOC(=O)c1cn(Cc2ccccc2OC)c2sc(-c3ccc(OC)cc3)c(C)c2c1=O`, the IC50 in data set [1] came out at 10000 nM.

As to `CC(C)C(=O)c1cn(Cc2c(F)cccc2F)c2sc(-c3ccc(NC(=O)CO)cc3)c(CN(C)Cc3ccccc3)c2c1=O`, the IC50 in data set [1] stood at 0.2 nM.

Regarding `CC(C)C(=O)Nc1ccc(-c2sc3c(c2CN(C)Cc2ccccc2)c(=O)c(C(O)C(C)C)cn3Cc2c(F)cccc2F)cc1` (stereo unspecified), in data set [1], the half-inhibitory concentration (IC50) stood at 0.4 nM.

Take `CCOC(=O)c1cn(Cc2ccccc2)c2sc(-c3ccc(NC(=O)C(C)C)cc3)c(CN(C)Cc3ccccc3)c2c1=O`: the IC50 in data set [1] came out at 0.6 nM.

`CCOC(=O)c1cn(Cc2cccc(F)c2)c2sc(-c3ccc(OC)cc3)c(CN(C)Cc3ccccc3)c2c1=O`: in data set [1], the IC50 is 300 nM.

Turning to `CCOC(=O)c1cn(Cc2ccccc2F)c2sc(-c3ccc(N(C)C(=O)NC)cc3)c(CN(C)Cc3ccccc3)c2c1=O`, the IC50 in data set [1] was 2 nM.

Turning to `CC(C)C(=O)c1cn(Cc2c(F)cccc2F)c2sc(-c3ccc(NC(=O)C4(O)CC4)cc3)c(CN(C)Cc3ccccc3)c2c1=O`, the IC50 came to 0.1 nM in data set [1], 150 nM in data set [2] and 0.1 nM in data set [3].

On to `CCOC(=O)c1cn(Cc2cccc(OC)c2)c2sc(-c3ccc(OC)cc3)c(CN(C)Cc3ccccc3)c2c1=O`, for which the IC50 in data set [1] came out at 400 nM.

On to `CCOC(=O)c1cn(Cc2ccccc2F)c2sc(-c3ccc(NC(=O)CC)cc3)c(CN(C)Cc3ccccc3)c2c1=O`, for which the IC50 in data set [1] stood at 0.4 nM.

Turning to `CCC(=O)Nc1ccc(-c2sc3c(c2CN(C)Cc2ccccc2)c(=O)c(C(=O)NC(C)C)cn3Cc2c(F)cccc2F)cc1`, the IC50 in data set [1] was determined as 8 nM.

On to `CCOC(=O)c1cn(Cc2ccccc2OC)c2sc(-c3ccc(OC)cc3)c(CN(C)C)c2c1=O`, for which the 50% inhibitory concentration (IC50) in data set [1] was 500 nM.

As a reminder, the logD is the decadic logarithm of the distribution of all forms, ionised or not, between an organic phase and buffer at a given pH. Higher therefore signals a more lipophilic compound. `CC(C)C(=O)Nc1ccc(-c2sc3c(c2CN(C)Cc2ccccc2)c(=O)c(C(=O)C(C)C)cn3Cc2c(F)cccc2F)cc1`: the IC50 in data set [1] worked out at 0.2 nM. In data set [4], this molecule had a logD of 6.33.

As to `CCOC(=O)c1cn(Cc2ccc(OC)cc2)c2sc(-c3ccc(OC)cc3)c(CN(C)Cc3ccccc3)c2c1=O`, the IC50 in data set [1] was found to be 300 nM.

Turning to `CC(C)C(=O)Nc1ccc(-c2sc3c(c2CN(C)Cc2ccccc2)c(=O)c(C(=O)c2ccccc2)cn3Cc2c(F)cccc2F)cc1`, in data set [1], the IC50 came to 0.1 nM.

In the case of `CCOC(=O)c1cn(Cc2ccccc2F)c2sc(-c3ccc(NC(=O)Nc4ccccc4)cc3)c(CN(C)Cc3ccccc3)c2c1=O`, the IC50 in data set [1] was determined as 30 nM.

Turning to `CCOC(=O)c1cn(C)c2sc(-c3ccc(OC)cc3)c(CN(C)Cc3ccccc3)c2c1=O`, the IC50 in data set [1] was found to be 5000 nM.

Regarding `CCOC(=O)c1cn(Cc2ccccc2OC)c2sc(-c3ccccc3)c(CN(C)Cc3ccccc3)c2c1=O`, the IC50 in data set [1] turned out to be 200 nM.

Consider `CCOC(=O)c1cn(Cc2ccccc2OC)c2sc(-c3ccccc3OC)c(CN(C)Cc3ccccc3)c2c1=O`, for which, in data set [1], the IC50 turned out to be 700 nM.

For `CCOC(=O)c1cn(Cc2ccccc2OC)c2sc(-c3ccc(OC)cc3)c(CN(CC)Cc3ccccc3)c2c1=O`, the IC50 in data set [1] worked out at 300 nM.

Take `CCOC(=O)c1cn(Cc2ccccc2[N+](=O)[O-])c2sc(-c3ccc(OC)cc3)c(CN(C)Cc3ccccc3)c2c1=O`: the IC50 in data set [1] is 100 nM.

As to `CCOC(=O)c1cn(Cc2ccc(F)cc2)c2sc(-c3ccc(OC)cc3)c(CN(C)Cc3ccccc3)c2c1=O`, the IC50 in data set [1] is 400 nM.

Take `CCOC(=O)c1cn(Cc2ccccc2F)c2sc(-c3ccc(OC)cc3)c(CN(C)Cc3ccccc3)c2c1=O`: the IC50 in data set [1] and in data set [1] (cho) was 30 nM each time.

As to `CCOC(=O)c1cn(Cc2c(F)cccc2F)c2sc(-c3ccc(NC(=O)NC)cc3)c(CN(C)Cc3ccccc3)c2c1=O`, in data set [1], the half-maximal inhibitory concentration (IC50) turned out to be 0.06 nM.

Take `CCOC(=O)c1cn(Cc2ccccc2F)c2sc(-c3ccc(NC(=O)NC)cc3)c(CN(C)Cc3ccccc3)c2c1=O`: the IC50 in data set [1] was found to be 0.07 nM.

Take `CCOC(=O)c1cn(Cc2ccccc2)c2sc(-c3cccc(OC)c3)c(CN(C)Cc3ccccc3)c2c1=O`: in data set [1], the IC50 amounted to 500 nM.

As to `CCOC(=O)c1cn(Cc2ccccc2F)c2sc(-c3ccc(N)cc3)c(CN(C)Cc3ccccc3)c2c1=O`, in data set [1], the half-inhibitory concentration (IC50) came out at 40 nM.

Regarding `CCOC(=O)c1cn(Cc2ccccc2OC)c2sc(-c3ccc(OC)cc3)c(CNCc3ccccc3)c2c1=O`, in data set [1], the IC50 was 2000 nM.

As for `CCOC(=O)c1cn(Cc2ccccc2F)c2sc(-c3ccc(NC(=O)c4ccccc4)cc3)c(CN(C)Cc3ccccc3)c2c1=O`, in data set [1], the IC50 is 1 nM.

Broadly, the inhibition is how much of the control response was suppressed. As for `CCOC(=O)c1cn(Cc2ccccc2OC)c2sc(-c3ccc(OC)cc3)c(CNc3ccccc3)c2c1=O`, in data set [5], the inhibition was found to be 42%.

For the molecule `CCC(=O)c1cn(Cc2c(F)cccc2F)c2sc(-c3ccc(NC(=O)C(C)C)cc3)c(CN(C)Cc3ccccc3)c2c1=O`, the half-inhibitory concentration (IC50) in data set [1] was determined as 0.4 nM.

For the molecule `CCOC(=O)c1cnc2sc(-c3ccc(OC)cc3)c(CN(C)Cc3ccccc3)c2c1O`, in data set [1], the IC50 is over 20000 nM.

Take `CCOC(=O)c1cn(Cc2ccccc2OC)c2sc(-c3ccc(OC)cc3)c(CN(Cc3ccccc3)C(C)=O)c2c1=O`: the IC50 in data set [1] amounted to 7000 nM.

In the case of `CC(C)C(=O)c1cn(Cc2c(F)cccc2F)c2sc(-c3ccc(NC(=O)C(C)(C)O)cc3)c(CN(C)Cc3ccccc3)c2c1=O`, in data set [1], the IC50 turned out to be 0.2 nM.

In the case of `CCOC(=O)c1cn(Cc2ccccc2C#N)c2sc(-c3ccc(OC)cc3)c(CN(C)Cc3ccccc3)c2c1=O`, in data set [1], the IC50 turned out to be 100 nM.

In the case of `CCOC(=O)c1cn(Cc2c(F)cccc2F)c2sc(-c3ccc(NC(=O)CC)cc3)c(CN(C)Cc3ccccc3)c2c1=O`, the IC50 in data set [1] amounted to 0.1 nM.

Regarding `CCOC(=O)c1cn(Cc2ccccc2F)c2sc(-c3ccc(NC(C)=O)cc3)c(CN(C)Cc3ccccc3)c2c1=O`, in data set [1], the IC50 was 2 nM.

Turning to `CCOC(=O)c1cn(Cc2ccccc2)c2sc(-c3ccc(OC)cc3)c(CN(C)Cc3ccccc3)c2c1=O`, the IC50 in data set [1] was 200 nM.

As for `CNC(=O)Nc1ccc(-c2sc3c(c2CN(C)Cc2ccccc2)c(=O)c(C(=O)C(C)C)cn3Cc2c(F)cccc2F)cc1`, the IC50 in data set [1] was found to be 0.1 nM; in data set [2], 200 nM; in data set [3] it was 0.07 nM.
